Test results from ChEMBL document CHEMBL2203045, “Development of 5-nitrothiazole derivatives: identification of leads against both replicative and latent Mycobacterium tuberculosis” (Bioorg Med Chem Lett, 2012).
In brackets after ≈: the same amount, converted by molar mass. Activity calls are given as the source filed them. The calls are words filed in the database; no cut-off is given here.

How the values were obtained:
[1] = test system: Mycobacterium tuberculosis; experiment: Antitubercular activity against log phase culture of Mycobacterium tuberculosis H37Rv ATCC 27294 by agar dilution method; type: functional
How it was run: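 H37Rv (ATCC27294) was tested by agar dilution, with the compound serially diluted from 50 to 0.78 in duplicate. MIC was taken as the lowest concentration giving complete growth inhibition.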

[2] = test system: Mycobacterium tuberculosis; experiment: Antitubercular activity against non-culturable Mycobacterium tuberculosis assessed as reduction in dormant cell viability at 10 ug/mL measured for 7 days by MPN assay; type: functional, organism-based
How it was run: (§1)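 Bacilli were grown in potassium-deficient Sauton's medium with ADC and 0.05% Tween-80 at 37 °C and 200 rpm. Dormancy was confirmed by failure to form colonies on agar-solidified Sauton's. Non-culturable cells were washed and exposed to compound for 7 days, then resuscitated in liquid Sauton's alongside untreated cells. Recovered cell concentration was estimated by Most Probable Number assay with statistical treatment.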

[3] = Cytotoxicity against HEK293T cells assessed as cellular growth at 25 uM by MTT assay; type: cell-based, HEK-293T; conditions: human, read-out: Activity
How it was run: (§2)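 HEK293T cells were exposed to compound at 25 and 100 and read out by MTT assay.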

[4] = Therapeutic index, ratio of cytotoxicity against HEK293T cells to MIC for log phase culture of Mycobacterium tuberculosis H37Rv ATCC 27294; type: cell-based, HEK-293T; conditions: human, read-out: TI
[5] = test system: Mycobacterium tuberculosis; experiment: Antitubercular activity against non-culturable Mycobacterium tuberculosis assessed as log reduction in dormant cell viability at 10 ug/mL measured for 7 days by MPN assay relative to control; type: functional; how it was run: as §1
[6] = test system: Mycobacterium tuberculosis; experiment: Ratio of nitazoxanide MIC to compound MIC for log phase culture of Mycobacterium tuberculosis H37Rv ATCC 27294; type: functional
[7] = Cytotoxicity against HEK293T cells assessed as cellular growth at 100 uM by MTT assay; type: cell-based, HEK-293T; conditions: human, read-out: Activity; how it was run: as §2

Compound | MIC [1] | Activity [2] | viability at 25 µM [3] | selectivity ratio [4] | FC [5] | Ratio [6] | viability at 100 µM [7]
NNC(=O)c1ccncc1 [ISONIAZID] | 0.72 µM (≈ 0.0987 µg/mL) | Active | – | – | – | – | –
CC(C)c1cc(C(=O)Nc2ncc([N+](=O)[O-])s2)c(OC(=O)c2ccccc2)c(C(C)C)c1 | > 110 µM | – | – | – | – | – | –
O=C(Nc1ncc([N+](=O)[O-])s1)c1ccc([N+](=O)[O-])o1 | 5.48 µM (≈ 1.56 µg/mL) | – | 87.4% | > 20 | 1 | 29 | 67.3%
O=C(Nc1ncc([N+](=O)[O-])s1)c1ccc(Cl)cc1O | > 167 µM | – | – | – | – | – | –
O=C(Oc1c(Cl)cc(Cl)cc1C(=O)Nc1ncc([N+](=O)[O-])s1)c1ccccc1 | 28.5 µM (≈ 12.5 µg/mL) | – | 100% | – | – | – | 61.6%
O=C(Oc1ccc(Cl)cc1C(=O)Nc1ncc([N+](=O)[O-])s1)c1ccccc1 | 15.5 µM (≈ 6.25 µg/mL) | – | 72.2% | – | – | – | 23.7%
O=C(Nc1ncc([N+](=O)[O-])s1)c1ccco1 | 206 µM (≈ 49.2 µg/mL) | – | – | – | – | – | –
CC(=O)Oc1c(C(=O)Nc2ncc([N+](=O)[O-])s2)cc(C(C)C)cc1C(C)C | 63.9 µM (≈ 25 µg/mL) | – | 45.9% | – | – | 2.54 | 20.6%
O=C(Nc1ncc([N+](=O)[O-])s1)c1cc(Cl)ccc1O | 20.9 µM (≈ 6.25 µg/mL) | – | 100% | – | – | – | 63%
CC(=O)Oc1cc(Cl)ccc1C(=O)Nc1ncc([N+](=O)[O-])s1 | 36.6 µM (≈ 12.5 µg/mL) | – | 100% | – | – | 4.4 | 83.5%
Cc1ccc(-c2ccc(C(=O)Nc3ncc([N+](=O)[O-])s3)o2)cc1 | 19 µM (≈ 6.25 µg/mL) | – | 94.1% | – | – | – | 91.5%
O=C(Oc1cc(Cl)ccc1C(=O)Nc1ncc([N+](=O)[O-])s1)c1ccccc1 | > 124 µM | – | – | – | – | – | –
CO[C@H]1/C=C/O[C@@]2(C)Oc3c(C)c(O)c4c(O)c(c(/C=N/N5CCN(C)CC5)c(O)c4c3C2=O)NC(=O)/C(C)=C\C=C\[C@H](C)[C@H](O)[C@@H](C)[C@@H](O)[C@@H](C)[C@H](OC(C)=O)[C@@H]1C [RIFAMPIN] | 0.48 µM (≈ 0.395 µg/mL) | Active | – | – | – | – | –
O=C(Nc1ncc([N+](=O)[O-])s1)c1cc(Cl)cc(Cl)c1O | 74.8 µM (≈ 25 µg/mL) | – | 100% | – | – | – | 23.5%
O=C(Nc1ncc([N+](=O)[O-])s1)c1ccc([N+](=O)[O-])s1 | 20.8 µM (≈ 6.25 µg/mL) | – | 100% | – | – | – | 35.9%
CC(=O)Oc1ccccc1C(=O)Nc1ncc([N+](=O)[O-])s1 [NITAZOXANIDE] | 163 µM (≈ 50 µg/mL) | – | – | – | – | – | –
COOc1ccc(-c2ccc(C(=O)Nc3ncc([N+](=O)[O-])s3)o2)cc1 | 72.4 µM (≈ 26.2 µg/mL) | – | 100% | – | – | – | 95.7%
CC(=O)Oc1c(Cl)cc(Cl)cc1C(=O)Nc1ncc([N+](=O)[O-])s1 | 66.5 µM (≈ 25 µg/mL) | – | 100% | – | – | 2.44 | 95.1%
CC(C)c1cc(C(=O)Nc2ncc([N+](=O)[O-])s2)c(O)c(C(C)C)c1 | 17.9 µM (≈ 6.25 µg/mL) | – | 29.4% | – | – | – | 7.1%
O=C(Nc1ncc([N+](=O)[O-])s1)c1ccc(-c2ccc(Br)cc2)o1 | 31.7 µM (≈ 12.5 µg/mL) | – | 89.1% | – | – | – | 70.3%
O=C(Nc1ncc([N+](=O)[O-])s1)c1ccc(-c2ccc([N+](=O)[O-])cc2)o1 | 17.3 µM (≈ 6.25 µg/mL) | – | 88.4% | – | – | – | 79.2%
COc1ccc(OC(=O)c2ccccc2)c(C(=O)Nc2ncc([N+](=O)[O-])s2)c1 | 15.6 µM (≈ 6.25 µg/mL) | – | 100% | – | – | – | 67.6%
COc1ccc(OC(C)=O)c(C(=O)Nc2ncc([N+](=O)[O-])s2)c1 | 74.1 µM (≈ 25 µg/mL) | – | 100% | – | – | 2.19 | 94.1%
O=C(Nc1ncc([N+](=O)[O-])s1)c1cccs1 [TENONITROZOLE] | 24.5 µM (≈ 6.25 µg/mL) | – | 100% | – | – | – | 93.4%
O=C(Nc1ncc([N+](=O)[O-])s1)c1ccc(-c2ccc(Cl)cc2)o1 | 17.9 µM (≈ 6.25 µg/mL) | – | 75% | – | – | – | 74.1%
CC(=O)Oc1ccc(Cl)cc1C(=O)Nc1ncc([N+](=O)[O-])s1 | 18.3 µM (≈ 6.25 µg/mL) | – | 59.5% | – | – | 8.9 | 31.1%
O=C(Nc1nc2ccc([N+](=O)[O-])cc2s1)c1ccc([N+](=O)[O-])o1 | 150 µM (≈ 50 µg/mL) | – | 100% | – | 1 | – | 43.3%
COc1ccc(O)c(C(=O)Nc2ncc([N+](=O)[O-])s2)c1 | 84.7 µM (≈ 25 µg/mL) | – | 100% | – | – | – | 100%
O=C(Oc1c(C(=O)Nc2ncc([N+](=O)[O-])s2)cc([N+](=O)[O-])cc1[N+](=O)[O-])c1ccccc1 | > 109 µM | – | – | – | – | – | –
